Compound activity (PubChem)
bIAP act: intestinal alkaline phosphatase (bovine) activation | purified bovine IAP, CDP-star luminescence, 30 min; hits give high values; fold of DMSO-control signal, blank-subtracted | activation factor at 20 µM | actives 0.17% (n = 200,000);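 active = activation factor of 2 or more at 20 µM, a signal rise over negative controls twice the positive control's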
mIAP act: increases mouse intestinal alkaline phosphatase activity | muIAP, CDP-Star luminescence, 30 min; hits give high values; 1 = vehicle-only enzyme signal, 0 = enzyme-free wells | actives 0.24% (n = 330,000) | AID 2805 | activation factor at 10 µM;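 active = activation factor of at least 2 at 20 µM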
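also added = chemiluminescent substrate CDP-Star | test system = mouse IAP enzyme | signal = chemiluminescence readout | compound = DMSO-dissolved test compounds | incubation = 30 min at room temperature | benchmarks = DMSO wells, no-enzyme wells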
hIAP act: human IAP activation. P09923. purified human IAP, CDP-Star luminescence, 30 min; hits give high values; 1 = vehicle-only enzyme, 0 = enzyme-free background. activation factor at 10 µM. actives 0.16% (n = 330,000);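 active = activation factor of the enzyme at least 2-fold when tested at 20 µM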
Target sequence (P09923 whole entry, looked up): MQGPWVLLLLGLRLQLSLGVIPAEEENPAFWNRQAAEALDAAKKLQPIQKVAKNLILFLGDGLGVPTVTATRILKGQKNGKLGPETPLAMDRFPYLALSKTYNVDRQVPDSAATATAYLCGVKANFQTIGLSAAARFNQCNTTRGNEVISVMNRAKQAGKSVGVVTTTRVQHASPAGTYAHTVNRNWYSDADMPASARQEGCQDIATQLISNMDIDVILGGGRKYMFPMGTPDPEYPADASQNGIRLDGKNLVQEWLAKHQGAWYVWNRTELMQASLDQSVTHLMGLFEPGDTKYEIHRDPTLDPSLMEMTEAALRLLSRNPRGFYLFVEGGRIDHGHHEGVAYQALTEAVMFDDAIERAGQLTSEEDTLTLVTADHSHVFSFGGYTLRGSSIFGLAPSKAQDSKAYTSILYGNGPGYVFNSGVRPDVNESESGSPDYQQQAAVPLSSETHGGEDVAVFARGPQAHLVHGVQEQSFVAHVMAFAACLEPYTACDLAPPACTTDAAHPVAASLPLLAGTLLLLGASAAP
mIAP block: mouse IAP inhibition | purified mouse IAP, CDP-Star luminescence, 30 min | inhibition, % at 10 µM | actives 0.2% (n = 330,000);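 active = inhibition of at least 40% at 10 µM in the primary screen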
hIAP inh: human IAP inhibition | purified IAP, CDP-Star luminescence, 30 min | inhibition, % at 10 µM | actives 0.12% (n = 330,000) | AID 2544;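 active = inhibition reaching a set limit with compound at 10 µM in the primary screen, cut at about 35% in these data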
bIAP inhibitor: blocks bovine intestinal alkaline phosphatase activity; purified bovine IAP, CDP-star luminescence, 30 min; inhibition, % at 20 µM; 190,000 tested, under 10 active;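 active = over 50% inhibition of intestinal alkaline phosphatase at 20 µM in the single-dose screen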
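Assay system: bovine IAP enzyme; medium: DEA buffer 100 mM, pH 9.8, with MgCl2 1.0 mM, ZnCl2 0.02 mM; doses: 20 µM single dose; incubation: enzyme reaction for 30 min at room temperature; detection: CDP-star luminescence signal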
Numbers stand for hits; 0 = inactive; - = no result given. Shown are actives, neighbours in structure and some others; about 0.79% of the full set was active somewhere.

SMILES	bIAP act	mIAP act	hIAP act	mIAP block	hIAP inh	bIAP inhibitor
COc1cc2ccccc2cc1C(=O)NCc1ccncc1	-	0	0	0	0	-
O=C(Nc1ccc(Cl)c(Cl)c1)O/N=C/c1ccncc1	0	2.42	0	0	0	0
Cc1cc(NC(=O)C(C)SCC(=O)N(C)Cc2c(F)cccc2Cl)no1 (stereo unspecified)	-	0	0	0	0	-
O=C(CSC(=S)N1CCN(c2ccccc2)CC1)Nc1nc(-c2ccccc2)c(-c2ccccc2)o1	2.2	0	0	0	0	0
CCCc1cc(=O)oc2cc(C)cc(OC(C)C(=O)NCC(O)c3ccccc3)c12 (stereo unspecified)	-	0	0	0	0	-
CCN1C(=O)/C(=C/C=C2/SCCN2C)SC1=S	0	0	0	48	0	0
c1ccc2c3c([nH]c2c1)C(C1CCCCC1)N(Cc1ncc[nH]1)CC3 (stereo unspecified)	2.1	0	0	0	0	0
Cc1ccc2cc(/C=N/NC(=O)c3ccccc3O)c(Cl)nc2c1	2.1	0	0	0	0	0
COc1ccc(CCNC(=O)c2cc(-c3ccc(Cl)c(Cl)c3)oc2C)cc1	0	3.4	0	0	0	0
O=C(NCCCc1ccccc1)Nc1cccc(Cl)c1	0	4.18	0	0	0	0
Cc1ccc(N2C(=O)CSCC2=O)cc1	0	0	0	0	0	0
COCc1cc(=O)n2[nH]cc(-c3ccsc3)c2n1	-	0	0	0	0	-
CCOc1ccc(S(=O)(=O)NN)cc1	2	0	0	0	0	0
CCN1/C(=C/C=C/c2oc3ccc4ccccc4c3[n+]2CC)Oc2ccc3ccccc3c21	0	0	0	47.2	43.6	0
Cc1ccc(NC(=S)NC2CCSc3ccccc32)cc1 (stereo unspecified)	-	3.7	0	0	0	-
C[C@]12C=CC(=O)C=C1CC[C@@H]1C2C(O)C[C@@]2(C)C1CC[C@]2(O)C(=O)COC(=O)CCC(=O)NC(CC(=O)O)C(=O)O (stereo partly specified)	-	0	0	0	0	-
Cc1cccc(C(=O)N/N=C/c2ccc[nH]2)c1	0	0	0	40	0	0
Cc1ccc(NC(=O)NCCCCc2ccccc2)cc1	-	0	0	0	0	-
COc1cccc(-c2cccc(NC(=O)C3CCN(Cc4cnn(C)c4)CC3)c2)c1	-	0	0	0	0	-
CCOC(=O)c1ccc(NC(=S)NCCC2=CCCCC2)cc1	0	2.62	0	0	0	0
Cc1cc(F)ccc1S(=O)(=O)Nc1ccccc1C(=O)Nc1ncn[nH]1	0	0	0	0	0	0
CC(=O)/C(N=Nc1cc2c(c([N+](=O)[O-])c1C)C(C)(C)CC2(C)C)=C(\C)O	-	0	0	0	0	-
CC[n+]1c(/C=C/N(C)c2ccccc2)oc2ccc(Cl)cc21	0	0	0	0	0	0
COc1ccc([C@H]2CC(=O)c3c(O)cc(O)cc3O2)cc1O	-	0	0	0	0	-
S=C(Nc1ccc(Cl)c(Cl)c1)NC1CCN(Cc2ccccc2)CC1	0	2.15	0	0	0	0
SMILES	bIAP act	mIAP act	hIAP act	mIAP block	hIAP inh	bIAP inhibitor
S=C(NCc1ccccc1)Nc1ccc(Cl)cc1	0	0	0	0	0	0
COc1ccccc1NC(=S)NC1CCCCCCCCCCC1	-	2.34	0	0	0	-
COc1cccc(NC2=NC3(CCCCC3)N=C(N)N2)c1	4.3	0	0	0	0	0
Cc1nnc(NC(=O)C2CC(=O)N(c3ccc4c(c3)OCCO4)C2)s1 (stereo unspecified)	-	0	0	0	0	-
COc1cccc(C2c3[nH]c4ccccc4c3C[C@H]3C(=O)N(c4ccccc4C(=O)NCCCN4CCOCC4)C(=O)N23)c1 (stereo partly specified)	-	0	0	0	0	-
Cc1ccc(N2C(=O)CS/C2=C(\C(Cl)=C(Cl)Cl)[N+](=O)[O-])cc1	0	0	0	41.9	0	0
CCOC(=O)c1c(C)[nH]c(C)c1S(=O)(=O)NCCN1CCN(c2ccccc2F)CC1	-	0	0	0	0	-
O=C(Nc1ccccc1)Nc1cccc(Cl)c1Cl	0	2.9	0	0	0	0
CN(C)c1nc(NCc2ccccc2)nc(SCC(=O)Nc2ccccc2)n1	0	2	0	0	0	0
CC(=O)N(Cc1ccccc1)c1c(N)nc(N)[nH]c1=O	-	0	0	0	0	-
COc1cccc(NS(=O)(=O)c2ccc3c(c2)NC(=O)CC(=O)N3)c1	-	0	0	0	0	-
Cn1c(/C=N/Nc2nc3ccccc3[nH]2)nc2ccccc21	0	0	0	42	0	0
O=C(CSc1nnc(NC(=O)c2ccc(F)cc2F)s1)NC1CCCC1	-	0	0	0	0	-
COc1ccc(Nc2nnc(SCC3CCCO3)s2)cc1 (stereo unspecified)	0	0	0	0	0	0
CC(C)c1ccc(NC(=S)NC2CCCCCC2)cc1	0	3.23	0	0	0	0
O=C(Nc1ccc(F)cc1)Nc1cccc(Br)c1	-	3	0	0	0	-
S=C(NCc1ccccc1)NCc1ccc(CNC(=S)NCc2ccccc2)cc1	0	3.22	0	0	0	0
O=C(CSc1nc2cc(S(=O)(=O)N3CCOCC3)ccc2o1)NC1CCCc2ccccc21 (stereo unspecified)	0	0	0	0	0	0
COc1cccc(NC(=O)C2CCN(S(=O)(=O)c3ccc4c(c3)OCCO4)CC2)c1	2.5	0	0	0	0	0
Cc1cc(C(=O)N[C@H](c2ccccc2)[C@@]2(C)C[C@@H]2[C@@H](C)C(=O)Nc2ccc3ccccc3c2)n(C)n1	0	2.1	0	0	0	0
CCOc1ccc(OCC)c(NC(=O)Nc2ccc3c(c2)N(C)C(=O)CS3)c1	0	2.38	0	0	0	0
O=S(=O)(Nc1ccccc1OC(F)F)c1ccc(S(=O)(=O)N2CCCC2)cc1	-	0	0	0	0	-
CCCc1c(NC(=O)Nc2ccc(F)cc2)cnn1-c1ccccc1	-	2.3	0	0	0	-
CCc1ccc(C(=O)NC(=S)NCc2cccnc2)cc1	-	0	0	0	0	-
S=C(NCCCc1ccccc1)Nc1ccccc1Cl	0	2.63	0	0	0	0
SMILES	bIAP act	mIAP act	hIAP act	mIAP block	hIAP inh	bIAP inhibitor
CC(C)CCN1C(=O)c2ccc(C(=O)Nc3ccccn3)cc2C1=O	-	0	0	0	0	-
Cc1ccccc1NC(=O)Cc1nnc(SCC(=O)NC2=NCCS2)n1C	-	0	0	0	0	-
COc1cccc(/C=N/NC(=O)c2cnccn2)c1	2.2	0	0	0	0	0
Cc1ccc(C(=O)COC(=O)CCN2C(=O)C3C4C=CC(C5CC45)C3C2=O)cc1 (stereo unspecified)	-	0	0	0	0	-
Fc1cc(Br)ccc1NC(=S)NCCc1ccccc1	0	2.19	0	0	0	0
O=C(NCc1cccnc1)Nc1cccc(C(F)(F)F)c1	-	0	0	0	0	-
CCn1c(SCc2nc3ccccc3[nH]2)nnc1-c1ccccc1OC	2.3	0	0	0	0	0
